Experimental data published in ChEMBL document CHEMBL4715736, “Identification of anticancer agents based on the thieno[2,3-b]pyridine and 1H-pyrazole molecular scaffolds” (2016).

Legend:
Type in all cases: functional
Conditions in all cases: read-out: Activity
[1] = tested on: MDA-MB-435; experiment: Growth inhibition of human MDA-MB-435 cells assessed as cell growth at 10 uM incubated for 48 hrs by sulforhodamine B assay relative to control
Summary of the method: (§1)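 Submitted to the NCI Developmental Therapeutics Program for the NCI60 human tumour cell line panel. First screen at a single 10 µM concentration. Read-out is growth relative to untreated control cells set at 100%.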

[2] = tested on: SF-268; experiment: Growth inhibition of human SF-268 cells assessed as cell growth at 10 uM incubated for 48 hrs by sulforhodamine B assay relative to control
Summary of the method: (§2)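 Run by the NCI Developmental Therapeutics Program as part of its 60-line human tumour panel. Each compound tested at a single 10 µM dose. Growth expressed as % relative to untreated control cells (100%).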

[3] = tested on: HOP-92; experiment: Growth inhibition of human HOP-92 cells assessed as cell growth at 10 uM incubated for 48 hrs by sulforhodamine B assay relative to control; summary of the method: as §1
[4] = tested on: SN12C; experiment: Growth inhibition of human SN12C cells assessed as cell growth at 10 uM incubated for 48 hrs by sulforhodamine B assay relative to control; summary of the method: as §2
[5] = tested on: RPMI-8226; experiment: Growth inhibition of human RPMI-8226 cells assessed as cell growth at 10 uM incubated for 48 hrs by sulforhodamine B assay relative to control; summary of the method: as §2
[6] = tested on: CCRF-CEM; experiment: Growth inhibition of human CCRF-CEM cells assessed as cell growth at 10 uM incubated for 48 hrs by sulforhodamine B assay relative to control
Summary of the method: (§3)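 NCI Developmental Therapeutics Program NCI60 panel. Compounds that were active in the 10 µM one-dose screen went on to dose–response testing. Growth at each concentration is expressed relative to untreated control (100%). GI50 (concentration giving 50% of maximal inhibition of proliferation) and TGI (concentration giving total growth inhibition) were derived from the curves.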

[7] = tested on: Malme-3M; experiment: Growth inhibition of human Malme-3M cells assessed as cell growth at 10 uM incubated for 48 hrs by sulforhodamine B assay relative to control; summary of the method: as §1
[8] = tested on: UO-31; experiment: Growth inhibition of human UO-31 cells assessed as cell growth at 10 uM incubated for 48 hrs by sulforhodamine B assay relative to control; summary of the method: as §2
[9] = tested on: RXF 393; experiment: Growth inhibition of human RXF 393 cells assessed as cell growth at 10 uM incubated for 48 hrs by sulforhodamine B assay relative to control; summary of the method: as §2
[10] = tested on: OVCAR-3; experiment: Growth inhibition of human OVCAR-3 cells assessed as cell growth at 10 uM incubated for 48 hrs by sulforhodamine B assay relative to control; summary of the method: as §2
[11] = tested on: SNB-75; experiment: Growth inhibition of human SNB-75 cells assessed as cell growth at 10 uM incubated for 48 hrs by sulforhodamine B assay relative to control; summary of the method: as §2
[12] = tested on: UACC-257; experiment: Growth inhibition of human UACC-257 cells assessed as cell growth at 10 uM incubated for 48 hrs by sulforhodamine B assay relative to control; summary of the method: as §2
[13] = tested on: SF-539; experiment: Growth inhibition of human SF-539 cells assessed as cell growth at 10 uM incubated for 48 hrs by sulforhodamine B assay relative to control; summary of the method: as §2
[14] = tested on: OVCAR-8; experiment: Growth inhibition of human OVCAR-8 cells assessed as cell growth at 10 uM incubated for 48 hrs by sulforhodamine B assay relative to control; summary of the method: as §2
[15] = tested on: MOLT-4; experiment: Growth inhibition of human MOLT-4 cells assessed as cell growth at 10 uM incubated for 48 hrs by sulforhodamine B assay relative to control; summary of the method: as §1
[16] = tested on: OVCAR-4; experiment: Growth inhibition of human OVCAR-4 cells assessed as cell growth at 10 uM incubated for 48 hrs by sulforhodamine B assay relative to control; summary of the method: as §2
[17] = tested on: PC-3; experiment: Growth inhibition of human PC-3 cells assessed as cell growth at 10 uM incubated for 48 hrs by sulforhodamine B assay relative to control; summary of the method: as §2
[18] = tested on: LOX IMVI; experiment: Growth inhibition of human LOX IMVI cells assessed as cell growth at 10 uM incubated for 48 hrs by sulforhodamine B assay relative to control; summary of the method: as §1
[19] = tested on: SNB-19; experiment: Growth inhibition of human SNB-19 cells assessed as cell growth at 10 uM incubated for 48 hrs by sulforhodamine B assay relative to control; summary of the method: as §2
[20] = tested on: T47D; experiment: Growth inhibition of human T47D cells assessed as cell growth at 10 uM incubated for 48 hrs by sulforhodamine B assay relative to control; summary of the method: as §2
[21] = tested on: UACC-62; experiment: Growth inhibition of human UACC-62 cells assessed as cell growth at 10 uM incubated for 48 hrs by sulforhodamine B assay relative to control; summary of the method: as §2
[22] = tested on: NCI-H460; experiment: Growth inhibition of human NCI-H460 cells assessed as cell growth at 10 uM incubated for 48 hrs by sulforhodamine B assay relative to control; summary of the method: as §1
[23] = tested on: IGROV-1; experiment: Growth inhibition of human IGROV-1 cells assessed as cell growth at 10 uM incubated for 48 hrs by sulforhodamine B assay relative to control; summary of the method: as §1
[24] = tested on: MDA-MB-231; experiment: Growth inhibition of human MDA-MB-231 cells assessed as cell growth at 10 uM incubated for 48 hrs by sulforhodamine B assay relative to control; summary of the method: as §1
[25] = tested on: HCT-15; experiment: Growth inhibition of human HCT-15 cells assessed as cell growth at 10 uM incubated for 48 hrs by sulforhodamine B assay relative to control; summary of the method: as §1
[26] = tested on: SK-MEL-5; experiment: Growth inhibition of human SK-MEL-5 cells assessed as cell growth at 10 uM incubated for 48 hrs by sulforhodamine B assay relative to control; summary of the method: as §2
[27] = tested on: OVCAR-5; experiment: Growth inhibition of human OVCAR-5 cells assessed as cell growth at 10 uM incubated for 48 hrs by sulforhodamine B assay relative to control; summary of the method: as §2
[28] = tested on: Hs-578T; experiment: Growth inhibition of human Hs-578T cells assessed as cell growth at 10 uM incubated for 48 hrs by sulforhodamine B assay relative to control; summary of the method: as §1
[29] = tested on: COLO 205; experiment: Growth inhibition of human COLO 205 cells assessed as cell growth at 10 uM incubated for 48 hrs by sulforhodamine B assay relative to control; summary of the method: as §3
[30] = tested on: SW-620; experiment: Growth inhibition of human SW-620 cells assessed as cell growth at 10 uM incubated for 48 hrs by sulforhodamine B assay relative to control; summary of the method: as §2
[31] = tested on: NCI-H322M; experiment: Growth inhibition of human NCI-H322M cells assessed as cell growth at 10 uM incubated for 48 hrs by sulforhodamine B assay relative to control; summary of the method: as §1
[32] = tested on: NCI/ADR-RES; experiment: Growth inhibition of human NCI/ADR-RES cells assessed as cell growth at 10 uM incubated for 48 hrs by sulforhodamine B assay relative to control; summary of the method: as §1
[33] = tested on: A498; experiment: Growth inhibition of human A498 cells assessed as cell growth at 10 uM incubated for 48 hrs by sulforhodamine B assay relative to control; summary of the method: as §3
[34] = tested on: MCF7; experiment: Growth inhibition of human MCF7 cells assessed as cell growth at 10 uM incubated for 48 hrs by sulforhodamine B assay relative to control; summary of the method: as §1
[35] = tested on: NCI-H226; experiment: Growth inhibition of human NCI-H226 cells assessed as cell growth at 10 uM incubated for 48 hrs by sulforhodamine B assay relative to control; summary of the method: as §1
[36] = tested on: K562; experiment: Growth inhibition of human K562 cells assessed as cell growth at 10 uM incubated for 48 hrs by sulforhodamine B assay relative to control; summary of the method: as §1

| SMILES | growth at 10 µM [1] [%] | growth at 10 µM [2] [%] | growth at 10 µM [3] [%] | growth at 10 µM [4] [%] | growth at 10 µM [5] [%] | growth at 10 µM [6] [%] | growth at 10 µM [7] [%] | growth at 10 µM [8] [%] | growth at 10 µM [9] [%] | growth at 10 µM [10] [%] | growth at 10 µM [11] [%] | growth at 10 µM [12] [%] | growth at 10 µM [13] [%] | growth at 10 µM [14] [%] | growth at 10 µM [15] [%] | growth at 10 µM [16] [%] | growth at 10 µM [17] [%] | growth at 10 µM [18] [%] | growth at 10 µM [19] [%] | growth at 10 µM [20] [%] | also measured |
| --- | --- | --- | --- | --- | --- | --- | --- | --- | --- | --- | --- | --- | --- | --- | --- | --- | --- | --- | --- | --- | --- |
| CCc1cccc(C)c1NC(=O)c1sc2nc3c(cc2c1N)C(=O)CCC3 | -36 | 38 | 30 | 30 | -20 | 1 | 48 | 29 | 4 | -26 | -2.83 | 49 | -27 | 20 | 17.9 | 28 | 23.3 | 36 | 42 | 24.4 | growth at 10 µM [21]: 29%; growth at 10 µM [22]: 4%; growth at 10 µM [23]: 30%; growth at 10 µM [24]: 14%; growth at 10 µM [25]: 16%; growth at 10 µM [26]: -10%; growth at 10 µM [27]: 28%; growth at 10 µM [28]: 24.8%; growth at 10 µM [29]: -58%; growth at 10 µM [30]: 23%; growth at 10 µM [31]: 32%; growth at 10 µM [32]: -3%; growth at 10 µM [33]: -13%; growth at 10 µM [34]: 13%; growth at 10 µM [35]: 49%; growth at 10 µM [36]: 2% |
| COc1ccc(S(=O)(=O)n2ccc(-c3ccc4c(c3)CCC(C)(C)O4)n2)cc1 | 74.3 | 94.7 | 61.4 | 97.5 | 49.2 | 58.9 | 110 | 78.1 | 110 | 81.2 | 84 | 57.4 | 103 | 83.8 | 65.9 | 52.3 | 78 | 79.5 | 87.1 | 46.7 | growth at 10 µM [21]: 50.5%; growth at 10 µM [22]: 75.4%; growth at 10 µM [23]: 90.8%; growth at 10 µM [24]: 87.7%; growth at 10 µM [25]: 97.6%; growth at 10 µM [26]: 42.6%; growth at 10 µM [27]: 109%; growth at 10 µM [28]: 97.8%; growth at 10 µM [29]: 107%; growth at 10 µM [30]: 90.3%; growth at 10 µM [31]: 101%; growth at 10 µM [32]: 57.3%; growth at 10 µM [33]: 89.1%; growth at 10 µM [34]: 73.5%; growth at 10 µM [35]: 71.4%; growth at 10 µM [36]: 55.6% |
